The source made the active and inactive calls. No cut-off for these calls is given here. Numbered stars: 1 amine (or outer) side, 2 acyl side, 3 side chain; on linkers, the order of the positions; unused ones are H or OH. Bridge positions count the residues as written; N and C are the ends. Square brackets hold non-standard residues; d marks the D form. Peptide text beside a SMILES is read from it. I, II: the chains in the order shown. ξ: configuration not given here. Gly(N(CH2)2(3-indolyl)) = O=C(O)CNCCc1c[nH]c2ccccc12; Gly(N-piperonyl) = O=C(O)CNCc1ccc2c(c1)OCO2; X1 = CC(c1ccccc1)N(CC(=O)[*:2])[*:1]; NFurfurylGly = O=C(O)CNCc1ccco1; NAllylGly = C=CCNCC(=O)O; Nleu = CC(C)CNCC(=O)O; Nlys = NCCCCNCC(=O)O; ξK = NCCCCC(N)C(=O)O; Ahx = NCCCCCC(=O)O; Nme = COCCNCC(=O)O; βAla = NCCC(=O)O
What was measured:
[1] = target: Vascular endothelial growth factor receptor 1 (Homo sapiens) (UniProt P17948); assay: Binding affinity to human recombinant VEGFR1 extracellular domain by ELISA like binding assay
Vascular endothelial growth factor receptor 1 (Homo sapiens), sequence (P17948 whole entry, the tested form may be a part): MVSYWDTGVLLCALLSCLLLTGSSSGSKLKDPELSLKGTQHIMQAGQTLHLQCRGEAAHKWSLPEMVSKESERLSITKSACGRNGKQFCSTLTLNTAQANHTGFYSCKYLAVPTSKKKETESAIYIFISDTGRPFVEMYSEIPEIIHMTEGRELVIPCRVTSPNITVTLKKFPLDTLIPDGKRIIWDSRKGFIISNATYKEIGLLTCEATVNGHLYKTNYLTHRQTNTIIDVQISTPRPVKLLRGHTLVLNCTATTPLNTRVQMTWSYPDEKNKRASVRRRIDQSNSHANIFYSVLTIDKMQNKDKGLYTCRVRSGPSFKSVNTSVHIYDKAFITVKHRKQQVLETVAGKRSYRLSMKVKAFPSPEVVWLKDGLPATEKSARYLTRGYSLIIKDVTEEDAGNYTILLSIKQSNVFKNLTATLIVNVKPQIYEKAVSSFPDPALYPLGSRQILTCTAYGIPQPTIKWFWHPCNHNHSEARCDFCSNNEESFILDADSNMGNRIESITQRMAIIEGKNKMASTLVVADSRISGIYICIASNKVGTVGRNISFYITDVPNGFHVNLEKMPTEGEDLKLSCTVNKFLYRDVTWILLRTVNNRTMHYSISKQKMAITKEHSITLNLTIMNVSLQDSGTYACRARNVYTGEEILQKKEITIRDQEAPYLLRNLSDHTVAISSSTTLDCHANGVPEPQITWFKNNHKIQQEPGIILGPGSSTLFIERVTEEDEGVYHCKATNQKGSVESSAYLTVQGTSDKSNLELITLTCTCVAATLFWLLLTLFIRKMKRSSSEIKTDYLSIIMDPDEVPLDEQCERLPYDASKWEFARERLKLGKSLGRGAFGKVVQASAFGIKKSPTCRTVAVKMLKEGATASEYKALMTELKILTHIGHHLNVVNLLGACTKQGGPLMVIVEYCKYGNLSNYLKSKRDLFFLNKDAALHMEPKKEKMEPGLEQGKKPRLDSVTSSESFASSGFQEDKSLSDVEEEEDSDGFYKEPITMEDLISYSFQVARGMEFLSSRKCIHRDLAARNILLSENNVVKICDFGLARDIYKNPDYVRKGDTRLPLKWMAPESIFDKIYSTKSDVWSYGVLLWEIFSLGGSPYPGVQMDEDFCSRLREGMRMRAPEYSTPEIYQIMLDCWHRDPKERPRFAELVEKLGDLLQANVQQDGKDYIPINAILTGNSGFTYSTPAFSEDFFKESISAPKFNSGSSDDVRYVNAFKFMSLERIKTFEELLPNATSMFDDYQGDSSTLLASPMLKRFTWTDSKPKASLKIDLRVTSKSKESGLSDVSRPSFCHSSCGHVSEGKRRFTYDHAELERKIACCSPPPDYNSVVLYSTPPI
Procedure, shortened: (§1)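 Plates coated overnight at 4 °C with recombinant human VEGFR ECD at 1 µg/mL in carbonate buffer pH 9.5, then washed and blocked. Serial dilutions of FITC-labelled peptoid in blocking buffer or TBST were added for 1 h at room temperature. After five PBS washes, retained fluorescence was read at 520 nm. KD was taken from the titration.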

[2] = target: T1, Vascular endothelial growth factor receptor 2 (Homo sapiens, UniProt P35968); assay: Binding affinity to human recombinant VEGFR2 extracellular domain by ELISA like binding assay; procedure, shortened: as §1
T1 sequence (P35968 whole entry, the tested form may be a part): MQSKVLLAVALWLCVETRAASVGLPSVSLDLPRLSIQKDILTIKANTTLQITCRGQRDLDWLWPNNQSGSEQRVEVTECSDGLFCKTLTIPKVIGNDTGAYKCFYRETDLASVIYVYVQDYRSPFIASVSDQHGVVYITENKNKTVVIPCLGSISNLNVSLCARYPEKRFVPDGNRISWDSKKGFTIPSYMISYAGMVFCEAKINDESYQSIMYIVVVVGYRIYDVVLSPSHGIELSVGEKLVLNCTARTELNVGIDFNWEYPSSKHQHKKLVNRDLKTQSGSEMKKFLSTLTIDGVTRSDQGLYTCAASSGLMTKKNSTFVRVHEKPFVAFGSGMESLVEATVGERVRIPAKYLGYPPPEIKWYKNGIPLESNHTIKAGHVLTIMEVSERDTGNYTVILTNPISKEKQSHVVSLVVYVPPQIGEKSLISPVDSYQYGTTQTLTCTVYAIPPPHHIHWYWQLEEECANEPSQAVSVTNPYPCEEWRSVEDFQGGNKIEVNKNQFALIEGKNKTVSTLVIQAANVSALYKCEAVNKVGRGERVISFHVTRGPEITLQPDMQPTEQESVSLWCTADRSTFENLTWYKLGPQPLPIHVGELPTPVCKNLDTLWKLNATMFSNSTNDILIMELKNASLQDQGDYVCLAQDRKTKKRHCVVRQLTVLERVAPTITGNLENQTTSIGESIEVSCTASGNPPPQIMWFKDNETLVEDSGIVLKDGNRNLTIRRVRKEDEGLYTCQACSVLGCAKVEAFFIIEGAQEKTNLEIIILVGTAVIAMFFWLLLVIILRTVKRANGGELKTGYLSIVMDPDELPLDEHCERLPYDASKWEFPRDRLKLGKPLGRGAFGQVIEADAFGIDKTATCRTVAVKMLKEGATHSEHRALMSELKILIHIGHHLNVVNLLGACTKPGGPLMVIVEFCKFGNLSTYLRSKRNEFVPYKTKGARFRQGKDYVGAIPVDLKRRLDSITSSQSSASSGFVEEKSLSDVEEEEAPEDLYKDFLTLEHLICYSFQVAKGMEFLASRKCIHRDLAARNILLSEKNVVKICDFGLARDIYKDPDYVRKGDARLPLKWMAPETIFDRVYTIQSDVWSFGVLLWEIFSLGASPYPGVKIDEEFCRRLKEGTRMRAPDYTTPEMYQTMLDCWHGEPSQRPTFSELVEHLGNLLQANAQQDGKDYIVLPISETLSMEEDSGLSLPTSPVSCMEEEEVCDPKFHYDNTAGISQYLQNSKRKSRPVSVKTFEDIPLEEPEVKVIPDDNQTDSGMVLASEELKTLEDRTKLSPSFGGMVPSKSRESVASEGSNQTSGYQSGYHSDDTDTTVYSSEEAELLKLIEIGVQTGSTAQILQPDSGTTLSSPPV

[3] = target: Vascular endothelial growth factor receptor 1 (Homo sapiens) (UniProt P17948); assay: Binding affinity to human recombinant VEGFR1(1-3) N terminal domain by ELISA like binding assay; procedure, shortened: as §1
[4] = target: T1, Vascular endothelial growth factor receptor 2; assay: Displacement of GU40C-FITC form human recombinant VEGFR2 extracellular domain by ELISA like binding assay
[5] = target: T1, Vascular endothelial growth factor receptor 2; assay: Displacement of fluorescein-labeled GU40C4 from human recombinant VEGFR2 extracellular domain by ELISA like binding assay

Row | Compound | Activity [1] | Activity [2] | Activity [3] | Activity [4] | Activity [5] | Kd [2] [nM]
1 | CC(C)CN(CC(=O)N(CCCCN)CC(=O)N(CCCCN)CC(N)=O)C(=O)CN(CCCCN)C(=O)CN(Cc1ccc2c(c1)OCO2)C(=O)CN(CCCCN)C(=O)CN(CC(C)C)C(=O)CN(Cc1ccc2c(c1)OCO2)C(=O)CNCCCCN (H-[Nlys][Gly(N-piperonyl)][Nleu][Nlys][Gly(N-piperonyl)][Nlys][Nleu][Nlys][Nlys]-NH2) | Active | Active | Active | Active | – | –
2 | CC(C)CN(CC(=O)N(CCCCN)CC(=O)N(CC(=O)N(CC(=O)N(CCCCN)CC(=O)N(CC(=O)N(CCCCN)CC(=O)N(CCCCN)CC(=O)NCCCCCC(=O)NCCC(=O)NC(CCCCNC(=O)CN(CCCCN)C(=O)CN(CCCCN)C(=O)CN(CC(C)C)C(=O)CN(CCCCN)C(=O)CN(Cc1ccc2c(c1)OCO2)C(=O)CN(C(=O)CN(CCCCN)C(=O)CN(CC(C)C)C(=O)CNCCCCN)C(C)c1ccccc1)C(N)=O)CC(C)C)Cc1ccc2c(c1)OCO2)C(C)c1ccccc1)C(=O)CNCCCCN (configuration not stated) (I: H-[Nlys][Nleu][Nlys][X1][Gly(N-piperonyl)][Nlys][Nleu][Nlys][Nlys][Ahx][βAla][ξK]-NH2 / II: H-[Nlys][Nleu][Nlys][X1][Gly(N-piperonyl)][Nlys][Nleu][Nlys][Nlys]; amide I:12-II:C) | – | Active | – | – | Active | –
3 | C=CCN(CC(=O)N(CC(=O)N(CCCCN)CC(=O)N(CCCCN)CC(N)=O)CC(C)C)C(=O)CN(CC(C)C)C(=O)CN(Cc1ccc2c(c1)OCO2)C(=O)CN(CCc1c[nH]c2ccccc12)C(=O)CN(CCCCN)C(=O)CNCCCCN (H-[Nlys][Nlys][Gly(N(CH2)2(3-indolyl))][Gly(N-piperonyl)][Nleu][NAllylGly][Nleu][Nlys][Nlys]-NH2) | Active | Active | Active | Active | – | –
4 | C=CCN(CC(=O)N(CCc1c[nH]c2ccccc12)CC(=O)N(CCCCN)CC(=O)N(CC(=O)N(CCCCN)CC(=O)N(CCCCN)CC(N)=O)CC(C)C)C(=O)CN(CC(C)C)C(=O)CN(CCOC)C(=O)CNCCCCN (H-[Nlys][Nme][Nleu][NAllylGly][Gly(N(CH2)2(3-indolyl))][Nlys][Nleu][Nlys][Nlys]-NH2) | Active | Active | Active | Active | – | –
5 | CC(C)CN(CC(=O)N(CCCCN)CC(=O)N(CC(=O)N(CC(=O)N(CCCCN)CC(=O)N(CC(=O)N(CCCCN)CC(=O)N(CCCCN)CC(N)=O)CC(C)C)Cc1ccc2c(c1)OCO2)C(C)c1ccccc1)C(=O)CNCCCCN (configuration not stated) (H-[Nlys][Nleu][Nlys][X1][Gly(N-piperonyl)][Nlys][Nleu][Nlys][Nlys]-NH2) | Active | – | Active | Active | – | 1000
6 | CC(C)CN(CC(=O)N(CCCCN)CC(=O)N(CCCCN)CC(N)=O)C(=O)CN(CCCCN)C(=O)CN(CC(C)C)C(=O)CN(CCCCN)C(=O)CN(Cc1ccco1)C(=O)CN(CCCCN)C(=O)CNCCc1c[nH]c2ccccc12 (H-[Gly(N(CH2)2(3-indolyl))][Nlys][NFurfurylGly][Nlys][Nleu][Nlys][Nleu][Nlys][Nlys]-NH2) | Active | – | Active | Active | – | 1000

Reference: ChEMBL document CHEMBL1150420, “A peptoid antagonist of VEGF receptor 2 recognizes a 'hotspot' in the extracellular domain distinct from the hormone-binding site” (Bioorg Med Chem, 2008)
